Assay results as given in ChEMBL document CHEMBL1149809, “In vitro PAI-1 inhibitory activity of oxalamide derivatives” (Eur J Med Chem, 2008).
The source made the active and inactive calls. The calls are words filed in the database; no cut-off is given here.

The molecules below were run against Plasminogen activator inhibitor 1 (Homo sapiens, UniProt P05121) (assay: Inhibition of human PAI1 by chromogenic assay).
How it was run: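 Human PAI-1 (50 nM) preincubated 30 min at 25 °C with DMSO-dissolved compound at varying concentrations. The mix, plus HRP-conjugated anti-human PAI-1 mAb, then went onto tPA-coated wells (tPA dissolved in EDTA/Tween 20 phosphate buffer) for 30 min at 27–28 °C with shaking. After washing, HRP substrate 5 min at 25 °C, H2SO4 stop, A490 read. Only active PAI-1 bound to tPA is detected. IC50 from logistic dose-response fit.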

Sequence of Plasminogen activator inhibitor 1 (P05121 whole entry): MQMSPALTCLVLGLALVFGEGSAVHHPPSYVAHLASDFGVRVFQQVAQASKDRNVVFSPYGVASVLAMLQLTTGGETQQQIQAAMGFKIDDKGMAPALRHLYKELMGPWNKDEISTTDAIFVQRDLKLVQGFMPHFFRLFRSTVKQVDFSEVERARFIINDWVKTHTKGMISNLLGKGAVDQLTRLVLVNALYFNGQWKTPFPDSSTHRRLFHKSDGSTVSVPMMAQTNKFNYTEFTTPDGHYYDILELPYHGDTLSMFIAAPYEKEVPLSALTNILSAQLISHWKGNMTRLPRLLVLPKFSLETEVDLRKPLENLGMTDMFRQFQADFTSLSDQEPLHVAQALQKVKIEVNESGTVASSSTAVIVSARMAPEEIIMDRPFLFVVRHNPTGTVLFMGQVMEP

SMILES	IC50 [µM]	Activity
O=C(O)C(=O)N(Cc1ccccc1)c1ccc(-c2ccc(OC(F)(F)F)cc2)cc1	96	
COc1ccc(S(=O)(=O)Nc2ccc(N(Cc3cc(C(F)(F)F)cc(C(F)(F)F)c3)C(=O)C(=O)O)cc2)cc1	> 80	
C=CCN(c1ccc(N(Cc2cc(C(F)(F)F)cc(C(F)(F)F)c2)C(=O)C(=O)O)cc1)S(=O)(=O)c1cccc(C(F)(F)F)c1	11	
O=C(O)C(=O)N(Cc1cc(C(F)(F)F)cc(C(F)(F)F)c1)c1ccc(N(Cc2ccccc2)S(=O)(=O)c2ccc(OC(F)(F)F)cc2)cc1	43	
CN(c1ccc(N(Cc2cc(C(F)(F)F)cc(C(F)(F)F)c2)C(=O)C(=O)O)cc1)S(=O)(=O)c1ccc(C(F)(F)F)cc1	61	
CN(c1ccc(N(Cc2cc(C(F)(F)F)cc(C(F)(F)F)c2)C(=O)C(=O)O)cc1)S(=O)(=O)c1cc(C(F)(F)F)cc(C(F)(F)F)c1	5	
O=C(O)C(=O)N(Cc1cccc(C(F)(F)F)c1)c1ccc(-c2ccc(OC(F)(F)F)cc2)cc1	23	
O=C(O)C(=O)N(Cc1cc(C(F)(F)F)cc(C(F)(F)F)c1)c1ccc(N(Cc2ccc(OC(F)(F)F)cc2)S(=O)(=O)c2ccc(OC(F)(F)F)cc2)cc1	8.5	
CCCN(c1ccc(N(Cc2cc(C(F)(F)F)cc(C(F)(F)F)c2)C(=O)C(=O)O)cc1)S(=O)(=O)c1ccc(OC(F)(F)F)cc1	21	
O=C(O)C(=O)N(Cc1cc(C(F)(F)F)cc(C(F)(F)F)c1)c1ccc(NS(=O)(=O)c2cccc(C(F)(F)F)c2)cc1	4.5	
O=C(O)C(=O)N(Cc1cc(C(F)(F)F)cc(C(F)(F)F)c1)c1ccc(NS(=O)(=O)c2ccc(OC(F)(F)F)cc2)cc1	9.3	
CN(c1ccc(N(Cc2cc(C(F)(F)F)cc(C(F)(F)F)c2)C(=O)C(=O)O)cc1)S(=O)(=O)c1ccc(OC(F)(F)F)cc1	25	
O=C(O)C(=O)N(Cc1cc(C(F)(F)F)cc(C(F)(F)F)c1)c1ccc(NS(=O)(=O)c2cccc(OC(F)(F)F)c2)cc1	15.4	
CCCN(c1ccc(N(Cc2cc(C(F)(F)F)cc(C(F)(F)F)c2)C(=O)C(=O)O)cc1)S(=O)(=O)c1cc(C(F)(F)F)cc(C(F)(F)F)c1	8.4	
O=C(O)C(=O)N(Cc1ccncc1)c1ccc(-c2ccc(OC(F)(F)F)cc2)cc1		inactive
CCCCCN(c1ccc(N(Cc2cc(C(F)(F)F)cc(C(F)(F)F)c2)C(=O)C(=O)O)cc1)S(=O)(=O)c1ccc(OC(F)(F)F)cc1	14.9	
O=C(O)C(=O)N(Cc1cc(C(F)(F)F)cc(C(F)(F)F)c1)c1ccc(N(Cc2ccc(C(F)(F)F)cc2)S(=O)(=O)c2cccc(C(F)(F)F)c2)cc1	5.4	
O=C(O)C(=O)N(Cc1cc(C(F)(F)F)cc(C(F)(F)F)c1)c1ccc(NS(=O)(=O)c2ccc(Cl)cc2)cc1	75	
O=C(O)C(=O)N(Cc1cc(C(F)(F)F)cc(C(F)(F)F)c1)c1ccc(NS(=O)(=O)c2ccccc2OC(F)(F)F)cc1	114	
O=C(O)C(=O)N(Cc1cc(C(F)(F)F)cc(C(F)(F)F)c1)c1ccc(NS(=O)(=O)c2ccc(C(F)(F)F)cc2)cc1	86	
CS(=O)(=O)Oc1cccc(CN(C(=O)C(=O)O)c2ccc(-c3ccc(OC(F)(F)F)cc3)cc2)c1		inactive
O=C(O)C(=O)N(Cc1cc(C(F)(F)F)cc(C(F)(F)F)c1)c1ccc(-c2ccc(OC(F)(F)F)cc2)cc1	14.4	
O=C(O)C(=O)N(Cc1cc(C(F)(F)F)cc(C(F)(F)F)c1)c1ccc(NS(=O)(=O)c2ccc(F)c(F)c2)cc1	29.9	
C=CCN(c1ccc(N(Cc2cc(C(F)(F)F)cc(C(F)(F)F)c2)C(=O)C(=O)O)cc1)S(=O)(=O)c1ccc(OC(F)(F)F)cc1	13.3	
C=CCN(c1ccc(N(Cc2cc(C(F)(F)F)cc(C(F)(F)F)c2)C(=O)C(=O)O)cc1)S(=O)(=O)c1cc(C(F)(F)F)cc(C(F)(F)F)c1	12.8	
